Data from ChEMBL document CHEMBL3244384, “3,4-Methylenedioxyphenyl-, isopropylidenedioxyphenyl-, and benzyl-substituted chiral 2-aminosuccinimides and 3-aminopyrrolidines. Stereoselective investigations of potential anti-parkinsonian, antipsychotic, and anticonvulsant activities” (J Med Chem, 1977).
Active and inactive are the calls of the source.

Experiments:
Mus musculus [1] = assay: Anti-parkinsonian activity in ip dosed albino CD-1 mouse assessed as inhibition of oxotremorine-induced salivation at 0.25 to 1 time TD50 administered 30 mins prior challenge; format: functional, organism-based
Outline: (§1)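 Male CD-1 mice (20-25 g), groups of five, given test compound ip (aqueous, 1.0 mL/100 g) or saline 30 min before oxotremorine 1 mg/kg ip. Tremor intensity scored 0 absent, 1 mild, 2 moderate, 3 severe, summed over five animals; diarrhea and salivation also observed.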

Mus musculus [2] = assay: Anticonvulsant activity in ip dosed albino CD-1 mouse assessed as threshold ratio for pentylenetetrazole-induced tonic-clonic seizures at 0.5 time TD50 measured at time of peak effect relative to saline-treated control; format: functional
Outline: (§2)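 Male CD-1 mice (20-25 g) given saline or 0.5 TD50 test compound ip. At time of peak activity, pentylenetetrazole (0.5%) infused iv at 0.51 mL/min until minimal (clonic) or maximal (tonic-clonic) seizure. Threshold ratio = mean mg/kg pentylenetetrazole in treated mice ÷ mg/kg in saline mice, with 95% confidence intervals.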

[3] = Neurotoxicity in ip dosed albino CD-1 mouse by rotarod test; format: toxicity, organism-based; conditions: in vivo
Outline: (§3)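 Male CD-1 mice (20-25 g), groups of 6-12, given ip doses in aqueous solution (1.0 mL/100 g). Neurotoxicity = failure to stay 1 min on a rod turning at 6 rpm. Time of peak central activity found. TD50 and 95% limits by Litchfield-Wilcoxon from at least three points in the 10-90% range.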

Mus musculus [4] = assay: Anti-parkinsonian activity in ip dosed albino CD-1 mouse assessed as inhibition of oxotremorine-induced tremor at 0.25 to 1 time TD50 administered 30 mins prior challenge; format: functional, organism-based; outline: as §1
Mus musculus [5] = assay: Neurotoxicity in ip dosed albino CD-1 mouse assessed as time to peak central activity by rotarod test; format: toxicity, organism-based; conditions: in vivo; outline: as §3
Mus musculus [6] = assay: Anticonvulsant activity in ip dosed albino CD-1 mouse assessed as protection from maximal electroshock-induced seizures measured at time of peak effect; format: functional; conditions: CD-1, ip
Outline: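 Male CD-1 mice (20-25 g) dosed ip in aqueous solution (1.0 mL/100 g). At time of peak rotarod activity, MES given by corneal electrodes (50-mA ac, 0.2 s). End point: abolition of hindlimb-extensor component.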

Mus musculus [7] = assay: Anti-parkinsonian activity in ip dosed albino CD-1 mouse assessed as inhibition of oxotremorine-induced diarrhea at 0.25 to 1 time TD50 administered 30 mins prior challenge; format: functional, organism-based; outline: as §1
Mus musculus [8] = assay: Anticonvulsant activity in ip dosed albino CD-1 mouse assessed as threshold ratio for pentylenetetrazole-induced clonic seizures at 0.5 time TD50 measured at time of peak effect relative to saline-treated control; format: functional; outline: as §2
Mus musculus [9] = assay: Toxicity in albino CD-1 mouse assessed as increased excitability to touch at >/= 6.1 mmol/kg, ip; format: organism-based; conditions: in vivo
Mus musculus [10] = assay: Toxicity in albino CD-1 mouse assessed as occasional clonic seizure-like movements at >/= 6.1 mmol/kg, ip; format: organism-based; conditions: in vivo
Mus musculus [11] = assay: Toxicity in albino CD-1 mouse assessed as twitching at >/= 6.1 mmol/kg, ip; format: organism-based; conditions: in vivo
Mus musculus [12] = assay: Toxicity in albino CD-1 mouse assessed as loss of righting reflex at >/= 6.1 mmol/kg, ip; format: organism-based; conditions: in vivo
[13] = Protective index, ratio of TD50 for neurotoxicity to ED50 for anticonvulsant activity in ip dosed albino CD-1 mouse; format: toxicity, organism-based; conditions: in vivo, read-out: Ratio TD50/ED50
Outline: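 Groups of 6-12 male CD-1 mice dosed ip across a range giving at least three points at 10-90% MES protection or rotarod neurotoxicity. ED50 and TD50 by Litchfield-Wilcoxon; PI = TD50/ED50, not calculated when protection is below 50%.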

Mus musculus [14] = assay: Toxicity in albino CD-1 mouse assessed as behavioral effect at 2.81 mmol/kg, ip; format: organism-based; conditions: in vivo
Mus musculus [15] = assay: Toxicity in albino CD-1 mouse assessed as sedation at >/= 2.68 mmol/kg, ip; format: organism-based; conditions: in vivo
Mus musculus [16] = assay: Toxicity in albino CD-1 mouse assessed as loss of righting reflex at >/= 2.68 mmol/kg, ip; format: organism-based; conditions: in vivo
Mus musculus [17] = assay: Toxicity in albino CD-1 mouse assessed as mortality at >/= 2.68 mmol/kg, ip; format: organism-based; conditions: in vivo
Mus musculus [18] = assay: Toxicity in albino CD-1 mouse assessed as clonic-like seizure activity at >/= 2.68 mmol/kg, ip; format: organism-based; conditions: in vivo
Mus musculus [19] = assay: Anti-parkinsonian activity in ip dosed albino CD-1 mouse assessed as inhibition of oxotremorine-induced tremor administered 30 mins prior challenge; format: functional, organism-based; outline: as §1
[20] = Antagonist activity at acetylcholine receptor (unknown origin); parameters: species or system Homo sapiens

Compound	Activity (Mus musculus [1])	Ratio (Mus musculus [2])	TD50 [3] [µmol/kg]	Activity (Mus musculus [4])	Time (Mus musculus [5]) [min]	ED50 (Mus musculus [6]) [µmol/kg]	Activity (Mus musculus [7])	Ratio (Mus musculus [8])	Activity (Mus musculus [9])	Activity (Mus musculus [10])	Activity (Mus musculus [11])	Activity (Mus musculus [12])	selectivity ratio [13]	Activity (Mus musculus [14])	Activity (Mus musculus [15])	Activity (Mus musculus [16])	Activity (Mus musculus [17])	Activity (Mus musculus [18])	Activity (Mus musculus [19])	pA2 [20]
Cl.N[C@@H]1CC(=O)N(c2ccc3c(c2)OCO3)C1=O	Active	0.75	3330	inactive	45	3330	Active	1.03	–	–	–	–	–	–	–	–	–	–	–	–
CC(=O)N[C@H]1CC(=O)N(Cc2ccccc2)C1=O	–	1.11	5280	–	30	1200	–	1.06	Toxic	Toxic	Toxic	Toxic	4.41	–	–	–	–	–	–	–
Cl.N[C@H]1CC(=O)N(Cc2ccc3c(c2)OCO3)C1=O	–	1.09	2000	–	15	700	–	1.54	–	–	–	–	2.85	Non-toxic	–	–	–	–	–	–
O=C1N=C([O-])NC1(c1ccccc1)c1ccccc1.[Na+] [PHENYTOIN SODIUM]	–	2.08	220	–	45	22	–	1.07	–	–	–	–	10	–	–	–	–	–	–	–
Cl.N[C@@H]1CC(=O)N(Cc2ccc3c(c2)OCO3)C1=O	–	1.18	1830	–	15	720	–	1.61	–	–	–	–	2.54	Non-toxic	–	–	–	–	–	–
CC1(C)Oc2ccc(N3C(=O)C[C@H](N)C3=O)cc2O1.Cl	inactive	1.34	1220	Active	30	840	inactive	1.36	–	–	–	–	1.45	–	Toxic	Toxic	Toxic	Toxic	–	–
CCC1(C)CC(=O)NC1=O (stereo not given) [ETHOSUXIMIDE]	–	1.71	2320	–	5	2320	–	1.34	–	–	–	–	–	–	–	–	–	–	–	–
CC(=O)N[C@@H]1CC(=O)N(Cc2ccccc2)C1=O	–	0.85	4760	–	30	1460	–	1.36	Toxic	Toxic	Toxic	Toxic	3.25	–	–	–	–	–	–	–
CC1(C)Oc2ccc(N3C(=O)C[C@@H](N)C3=O)cc2O1.Cl	inactive	1.66	960	Active	15	570	inactive	1.28	–	–	–	–	1.68	–	Toxic	Toxic	Toxic	Toxic	Dose-dependent effect	–
CCN[C@@H]1CCN(c2ccccc2)C1	–	–	–	–	–	–	–	–	–	–	–	–	–	–	–	–	–	–	–	3.5
Cl.N[C@H]1CC(=O)N(c2ccc3c(c2)OCO3)C1=O	Active	0.92	5040	inactive	45	5040	Active	1.08	–	–	–	–	–	–	–	–	–	–	–	–
CN1C(=O)OC(C)(C)C1=O [TRIMETHADIONE]	–	2.25	3980	–	5	3720	–	2.05	–	–	–	–	1.07	–	–	–	–	–	–	–
